Measurements reported in ChEMBL document CHEMBL3243991, “Antiinflammatory agents. 1. Synthesis and antiinflammatory activity of 2-amino-3-benzoylphenylacetic acid” (J Med Chem, 1979).

Columns and labels:
Rattus norvegicus [1] = experiment: Antiinflammatory activity against adjuvant-induced arthritis in Lewis Wistar rat assessed as change in 11 day edema volume in adjuvant uninjected foot at 3.16 mg/kg, po treated once daily on days 18 to 22 and […]; assay type: functional
Procedure, shortened: (§1)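 Therapeutic regimen in the adjuvant-induced arthritic rat model: compound given once daily on days 18-22 and 25-28. Dosed by gavage (10 mL/kg) as a solution or suspension in water containing 0.5% Tween 80. Groups of 8 rats (one group of 7), with vehicle-dosed negative and positive controls. Injected- and uninjected-foot edema (mL ± SD) and body-weight change (g ± SD) recorded over 11 days; p < 0.05 flagged.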

Rattus norvegicus [2] = experiment: Antiinflammatory activity against adjuvant-induced arthritis in Lewis Wistar rat assessed as potency in adjuvant injected foot treated po once daily on days 18 to 22 and 25 to 28 relative to phenylbutazone
Rattus norvegicus [3] = experiment: Toxicity in adjuvant-induced arthritis Lewis Wistar rat model assessed as change in 11 day weight at 0.316 mg/kg, po treated once daily on days 18 to 22 and […]; assay type: organism-based; parameters: dose 0.316 mg/kg, route oral; conditions: in vivo, 264 h; procedure, shortened: as §1
Rattus norvegicus [4] = experiment: Antiinflammatory activity against adjuvant-induced arthritis in Lewis Wistar rat assessed as change in 11 day edema volume in adjuvant injected foot at 0.316 mg/kg, po treated once daily on days 18 to 22 and […]; assay type: functional; procedure, shortened: as §1
Rattus norvegicus [5] = experiment: Toxicity in adjuvant-induced arthritis Lewis Wistar rat model assessed as change in 11 day weight at 3.16 mg/kg, po treated once daily on days 18 to 22 and […]; assay type: organism-based; parameters: dose 3.16 mg/kg, route oral; conditions: in vivo, 264 h; procedure, shortened: as §1
Rattus norvegicus [6] = experiment: Antiinflammatory activity against adjuvant-induced arthritis in Lewis Wistar rat assessed as potency in adjuvant uninjected foot treated po once daily on days 18 to 22 and 25 to 28 relative to phenylbutazone
Rattus norvegicus [7] = experiment: Antiinflammatory activity against adjuvant-induced arthritis in Lewis Wistar rat assessed as change in 11 day edema volume in adjuvant uninjected foot at 0.316 mg/kg, po treated once daily on days 18 to 22 and […]; assay type: functional; procedure, shortened: as §1
Rattus norvegicus [8] = experiment: Antiinflammatory activity against adjuvant-induced arthritis in Lewis Wistar rat assessed as change in 11 day edema volume in adjuvant uninjected foot at 0.03 mg/kg, po treated once daily on days 18 to 22 and […]; assay type: functional; procedure, shortened: as §1
Rattus norvegicus [9] = experiment: Antiinflammatory activity against adjuvant-induced arthritis in Lewis Wistar rat assessed as change in 11 day edema volume in adjuvant injected foot at 0.03 mg/kg, po treated once daily on days 18 to 22 and 25 to 28
Rattus norvegicus [10] = experiment: Toxicity in adjuvant-induced arthritis Lewis Wistar rat model assessed as change in 11 day weight at 0.03 mg/kg, po treated once daily on days 18 to 22 and […]; assay type: organism-based; parameters: dose 0.03 mg/kg, route oral; conditions: in vivo, 264 h; procedure, shortened: as §1
Rattus norvegicus [11] = experiment: Antiinflammatory activity against adjuvant-induced arthritis in Lewis Wistar rat assessed as change in 11 day edema volume in adjuvant injected foot at 3.16 mg/kg, po treated […]; assay type: functional
Rattus norvegicus [12] = experiment: Antiinflammatory activity in fasted male rat assessed as decrease in carrageenan-induced pleural fluid at 4 mg/kg, po after 5 hrs by Evans blue carrageenan pleural effusion assay relative to control; assay type: functional; conditions: for inhibition in vivo at 4 mg/kg: Rattus norvegicus, Pleural fluid, po, 5 h
Procedure, shortened: (§2)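 Evans blue carrageenan pleural effusion assay, run by sequential analysis. Screened first at 316 mg/kg orally alongside acetylsalicylic acid at the same dose; active agents were retested in 6 rats at one or two doses against phenylbutazone. Given by gavage (10 mL/kg) in water with 0.5% Tween 80. Pleural fluid measured in mL ± SD; % decrease taken versus vehicle control.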

Rattus norvegicus [13] = experiment: Antiinflammatory activity in fasted male rat assessed as decrease in carrageenan-induced pleural fluid at 0.8 mg/kg, po after 5 hrs by Evans blue carrageenan pleural effusion assay relative to control; assay type: functional; conditions: for inhibition in vivo at 0.8 mg/kg: Rattus norvegicus, Pleural fluid, po, 5 h; procedure, shortened: as §2
Liver microsome = experiment: Drug metabolism in rat liver microsomes assessed as recovery as total extract radioactivity by TLC; assay type: ADME
Procedure, shortened: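 14C-labeled substrate (10 mg) was sonicated into 30 mL of 0.1 M Na+/K+ phosphate buffer, pH 7.4. The mixture was extracted with three portions of ether, extract radioactivity recovery was determined, and TLC was run immediately (acetone/CHCl3 2:98).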

Rattus norvegicus [14] = experiment: Antiinflammatory activity in fasted male rat assessed as decrease in carrageenan-induced pleural fluid at 50 mg/kg, po after 5 hrs by Evans blue carrageenan pleural effusion assay relative to control; assay type: functional; procedure, shortened: as §2
Rattus norvegicus [15] = experiment: Antiinflammatory activity in fasted male rat assessed as decrease in carrageenan-induced pleural fluid at 10 mg/kg, po after 5 hrs by Evans blue carrageenan pleural effusion assay relative to control; assay type: functional; procedure, shortened: as §2
Rattus norvegicus [16] = experiment: Antiinflammatory activity against adjuvant-induced arthritis in Lewis Wistar rat assessed as change in 11 day edema volume in adjuvant uninjected foot at 10 mg/kg, po […]; assay type: functional
Rattus norvegicus [17] = experiment: Toxicity in adjuvant-induced arthritis Lewis Wistar rat model assessed as change in 11 day weight at 10 mg/kg, po treated once daily on days 18 to 22 and […]; assay type: organism-based; parameters: dose 10 mg/kg, route oral; conditions: in vivo, 264 h; procedure, shortened: as §1
Rattus norvegicus [18] = experiment: Antiinflammatory activity against adjuvant-induced arthritis in Lewis Wistar rat assessed as change in 11 day edema volume in adjuvant injected foot at 10 mg/kg, po treated once daily on days 18 to 22 and […]; assay type: functional; procedure, shortened: as §1
Rattus norvegicus [19] = experiment: Antiinflammatory activity in fasted male rat assessed as decrease in carrageenan-induced pleural fluid at 20 mg/kg, po after 5 hrs by Evans blue carrageenan pleural effusion assay relative to control; assay type: functional; procedure, shortened: as §2
Rattus norvegicus [20] = experiment: Antiinflammatory activity in fasted male rat assessed as decrease in carrageenan-induced pleural fluid at 2 mg/kg, po after 5 hrs by Evans blue carrageenan pleural effusion assay relative to control; assay type: functional; procedure, shortened: as §2
Rattus norvegicus [21] = experiment: Toxicity in adjuvant-induced arthritis Lewis Wistar rat model assessed as change in 11 day weight at 31.6 mg/kg, po treated once daily on days 18 to 22 and 25 to 28; conditions: in vivo, 264 h
Rattus norvegicus [22] = experiment: Antiinflammatory activity against adjuvant-induced arthritis in Lewis Wistar rat assessed as change in 11 day edema volume in adjuvant uninjected foot at 31.6 mg/kg, po treated once daily on days 18 to 22 and […]; assay type: functional; procedure, shortened: as §1
Rattus norvegicus [23] = experiment: Antiinflammatory activity against adjuvant-induced arthritis in Lewis Wistar rat assessed as change in 11 day edema volume in adjuvant injected foot at 31.6 mg/kg, po treated […]; assay type: functional
Rattus norvegicus [24] = experiment: Antiinflammatory activity in fasted male rat assessed as decrease in carrageenan-induced pleural fluid at 100 mg/kg, po after 5 hrs by Evans blue carrageenan pleural effusion assay relative to control; assay type: functional; procedure, shortened: as §2
Rattus norvegicus [25] = experiment: Antiinflammatory activity against adjuvant-induced arthritis in Lewis Wistar rat assessed as change in 11 day edema volume in adjuvant injected foot at 0.0316 mg/kg, po treated […]; assay type: functional
Rattus norvegicus [26] = experiment: Toxicity in adjuvant-induced arthritis Lewis Wistar rat model assessed as change in 11 day weight at 0.0316 mg/kg, po treated once daily on days 18 to 22 and 25 to 28; conditions: in vivo, 264 h
Rattus norvegicus [27] = experiment: Antiinflammatory activity against adjuvant-induced arthritis in Lewis Wistar rat assessed as change in 11 day edema volume in adjuvant injected foot at 0.0031 mg/kg, po treated once daily on days 18 to 22 and […]; assay type: functional; procedure, shortened: as §1
Rattus norvegicus [28] = experiment: Antiinflammatory activity against adjuvant-induced arthritis in Lewis Wistar rat assessed as change in 11 day edema volume in adjuvant uninjected foot at 0.0316 mg/kg, po treated once daily on days 18 to 22 and […]; assay type: functional; procedure, shortened: as §1
Rattus norvegicus [29] = experiment: Antiinflammatory activity against adjuvant-induced arthritis in Lewis Wistar rat assessed as change in 11 day edema volume in adjuvant uninjected foot at 0.0031 mg/kg, po […]; assay type: functional
Rattus norvegicus [30] = experiment: Toxicity in adjuvant-induced arthritis Lewis Wistar rat model assessed as change in 11 day weight at 0.0031 mg/kg, po treated once daily on days 18 to 22 and 25 to 28; conditions: in vivo, 264 h
Rattus norvegicus [31] = experiment: Antiinflammatory activity in fasted male rat assessed as decrease in carrageenan-induced pleural fluid at 316 mg/kg, po after 5 hrs by Evans blue carrageenan pleural effusion assay relative to control; assay type: functional; procedure, shortened: as §2
Rattus norvegicus [32] = experiment: Antiinflammatory activity in fasted male rat assessed as decrease in carrageenan-induced pleural fluid at 60 mg/kg, po after 5 hrs by Evans blue carrageenan pleural effusion assay relative to control; assay type: functional; procedure, shortened: as §2
Rattus norvegicus [33] = experiment: Antiinflammatory activity in fasted male rat assessed as decrease in carrageenan-induced pleural fluid at 300 mg/kg, po after 5 hrs by Evans blue carrageenan pleural effusion assay relative to control; assay type: functional; procedure, shortened: as §2

## CCOC(=O)Cc1cccc(C(=O)c2ccccc2)c1N
Rattus norvegicus [1]
  Activity: -0.1 mL
Rattus norvegicus [2]
  fold change (FC): 10.9
Rattus norvegicus [3]
  Activity: 10 g
Rattus norvegicus [4]
  Activity: -0.1 mL
Rattus norvegicus [5]
  Activity: 13 g
Rattus norvegicus [6]
  fold change (FC): 5.1
Rattus norvegicus [7]
  Activity: 0.1 mL
Rattus norvegicus [8]
  Activity: 0.6 mL
Rattus norvegicus [9]
  Activity: 0.4 mL
Rattus norvegicus [10]
  Activity: 11 g
Rattus norvegicus [11]
  Activity: -0.6 mL
Rattus norvegicus [12]
  inhibition in vivo at 4 mg/kg: 37.3%
Rattus norvegicus [13]
  inhibition in vivo at 0.8 mg/kg: 26.9%

## O=C(c1cccc2c1NCC2)[14c]1[14cH][14cH][14cH][14cH][14cH]1
Liver microsome
  Drug recovery: 49%

## O=C(c1ccccc1)c1cccc2c1NCC2
Rattus norvegicus [14]
  inhibition in vivo at 50 mg/kg: 35.5%
Rattus norvegicus [15]
  inhibition in vivo at 10 mg/kg: 14.5%

## Nc1c(CC(=O)O)cccc1C(=O)c1ccccc1 [AMFENAC]
Rattus norvegicus [12]
  inhibition in vivo at 4 mg/kg: 33.8%
Rattus norvegicus [13]
  inhibition in vivo at 0.8 mg/kg: 10.3%

## CCCCC1C(=O)N(c2ccccc2)N(c2ccccc2)C1=O [PHENYLBUTAZONE]
Rattus norvegicus [16]
  Activity: -0.2 mL
Rattus norvegicus [1]
  Activity: 0 mL
Rattus norvegicus [17]
  Activity: 20 g
Rattus norvegicus [3]
  Activity: 8 g
Rattus norvegicus [4]
  Activity: 0.4 mL
Rattus norvegicus [5]
  Activity: 8 g
Rattus norvegicus [18]
  Activity: -0.5 mL
Rattus norvegicus [7]
  Activity: 0.4 mL
Rattus norvegicus [19]
  inhibition in vivo at 20 mg/kg: 19.4%
Rattus norvegicus [20]
  inhibition in vivo at 2 mg/kg: 0%
Rattus norvegicus [21]
  Activity: 26 g
Rattus norvegicus [22]
  Activity: -0.4 mL
Rattus norvegicus [14]
  inhibition in vivo at 50 mg/kg: 24.2%
Rattus norvegicus [23]
  Activity: -0.9 mL
Rattus norvegicus [24]
  inhibition in vivo at 100 mg/kg: 31%
Rattus norvegicus [15]
  inhibition in vivo at 10 mg/kg: 10.5%
Rattus norvegicus [11]
  Activity: -0.3 mL

## O=C(O)c1cccc2c1NCC2
Rattus norvegicus [24]
  inhibition in vivo at 100 mg/kg: 12.6%

## O=C(c1ccccc1)c1cccc2cc[nH]c12
Liver microsome
  Drug recovery: 16%

## Nc1c(CC(=O)[O-])cccc1C(=O)c1ccccc1.[Na+] [AMFENAC SODIUM]
Rattus norvegicus [2]
  fold change (FC): 14.2
Rattus norvegicus [3]
  Activity: 3 g
Rattus norvegicus [4]
  Activity: -0.3 mL
Rattus norvegicus [6]
  fold change (FC): 23.9
Rattus norvegicus [7]
  Activity: -0.2 mL
Rattus norvegicus [25]
  Activity: 0.2 mL
Rattus norvegicus [26]
  Activity: 6 g
Rattus norvegicus [27]
  Activity: 0.2 mL
Rattus norvegicus [28]
  Activity: 0.4 mL
Rattus norvegicus [29]
  Activity: 0.6 mL
Rattus norvegicus [30]
  Activity: 12 g
Rattus norvegicus [12]
  inhibition (INH): 33.3%
Rattus norvegicus [13]
  inhibition (INH): 11.1%

## O=C1Nc2c(cccc2C(=O)c2ccccc2)C1=O
Rattus norvegicus [31]
  inhibition in vivo at 316 mg/kg: 18.4%

## CC(=O)Oc1ccccc1C(=O)O [ASPIRIN]
Rattus norvegicus [31]
  inhibition in vivo at 316 mg/kg: 31.6%

## O=C1Cc2cccc(C(=O)c3ccccc3)c2N1
Rattus norvegicus [32]
  inhibition in vivo at 60 mg/kg: 11.1%
Rattus norvegicus [33]
  inhibition in vivo at 300 mg/kg: 17.5%
